Data as given in ChEMBL document CHEMBL4017482, “4-Connected azabicyclo[5.3.0]decane Smac mimetics-Zn2+ chelators as dual action antitumoral agents” (Bioorg Med Chem Lett, 2017).
Calls of active or inactive are those of the source. The calls are words filed in the database; no cut-off is given here.

Legend:
MDA-MB-231 [1] = test: Induction of apoptosis in smac mimetic-sensitive human MDA-MB-231 cells assessed as increase in cleaved casapse-3 at 5 uM measured after 24 hrs by Western blot analysis; assay type: functional, cell-based
[2] = Metal chelating activity of compound assessed as 1:1 stoichiometry for compound-Zn2+ complex at 50 uM measured after 15 mins by spectrofluorimetric method; assay type: functional
Summary of the method: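 Compounds were titrated with Zn2+, and chelation was followed by fluorescence spectroscopy.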

MDA-MB-231 [3] = test: Induction of apoptosis in smac mimetic-sensitive human MDA-MB-231 cells assessed as increase in cleaved PARP level at 5 uM measured after 24 hrs by Western blot analysis; assay type: functional, cell-based
[4] = target: E3 ubiquitin-protein ligase XIAP (Homo sapiens) (UniProt P98170); test: Induction of XIAP degradation in smac mimetic-sensitive human MDA-MB-231 cells at 5 uM measured after 24 hrs by Western blot analysis
[5] = target: E3 ubiquitin-protein ligase XIAP (Homo sapiens) (UniProt P98170); test: Induction of XIAP degradation in smac mimetic-resistant human MDA-MB-453 cells at 5 uM measured after 24 hrs by Western blot analysis
MDA-MB-453 [6] = test: Induction of apoptosis in smac mimetic-resistant human MDA-MB-453 cells assessed as increase in cleaved casapse-3 at 5 uM measured after 24 hrs by Western blot analysis; assay type: functional, cell-based
MDA-MB-453 [7] = test: Induction of apoptosis in smac mimetic-resistant human MDA-MB-453 cells assessed as increase in cleaved PARP level at 5 uM measured after 24 hrs by Western blot analysis; assay type: functional, cell-based
MDA-MB-231 [8] = test: Cytotoxicity against human smac mimetic-sensitive human MDA-MB-231 cells after 24 hrs by CellTiter-Glo assay; conditions: MDA-MB-231, 24 h
MDA-MB-453 [9] = test: Cytotoxicity against human smac mimetic-sensitive human MDA-MB-453 cells after 24 hrs by CellTiter-Glo assay; conditions: MDA-MB-453, 24 h

E3 ubiquitin-protein ligase XIAP (Homo sapiens), sequence (P98170 whole entry): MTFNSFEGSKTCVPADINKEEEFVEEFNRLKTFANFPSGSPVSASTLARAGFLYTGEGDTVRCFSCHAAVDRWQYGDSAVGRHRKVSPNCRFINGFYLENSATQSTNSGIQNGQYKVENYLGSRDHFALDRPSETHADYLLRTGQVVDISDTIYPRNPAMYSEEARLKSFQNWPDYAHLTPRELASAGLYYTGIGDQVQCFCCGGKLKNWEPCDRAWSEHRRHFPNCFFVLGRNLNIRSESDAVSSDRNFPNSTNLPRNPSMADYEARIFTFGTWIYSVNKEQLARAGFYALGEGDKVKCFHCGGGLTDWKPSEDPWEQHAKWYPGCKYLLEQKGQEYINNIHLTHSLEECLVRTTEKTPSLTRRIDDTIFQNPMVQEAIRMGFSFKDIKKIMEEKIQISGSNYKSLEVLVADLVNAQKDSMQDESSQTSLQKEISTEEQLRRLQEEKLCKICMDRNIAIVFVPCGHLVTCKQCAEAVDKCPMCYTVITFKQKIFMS

| Compound | Activity (MDA-MB-231 [1]) | Activity [2] | Activity (MDA-MB-231 [3]) | Activity [4] | Activity [5] | Activity (MDA-MB-453 [6]) | Activity (MDA-MB-453 [7]) | IC50 (MDA-MB-231 [8]) [µM] | IC50 (MDA-MB-453 [9]) [µM] |
| --- | --- | --- | --- | --- | --- | --- | --- | --- | --- |
| CC[C@H](NC)C(=O)N[C@@H]1C(=O)N2[C@@H](CC[C@@H]1CNC(=O)CCCCCCCCCCNC(=O)CN(Cc1ccccn1)Cc1ccccn1)CC[C@H]2C(=O)NC(c1ccccc1)c1ccccc1 | Active | Active | Active | Active | inactive | inactive | inactive | 0.97 | > 25 |
| CC[C@H](NC)C(=O)N[C@@H]1C(=O)N2[C@@H](CC[C@@H]1CNC(=O)c1ccccc1)CC[C@H]2C(=O)N[C@H](C(=O)NCCN(Cc1ccccn1)Cc1ccccn1)c1ccccc1 |  |  |  | inactive | inactive |  |  |  |  |
| CC[C@H](NC)C(=O)N[C@@H]1C(=O)N2[C@@H](CC[C@@H]1CNC(=O)CCNC(=O)CN(Cc1ccccn1)Cc1ccccn1)CC[C@H]2C(=O)NC(c1ccccc1)c1ccccc1 | inactive | Active | inactive | inactive |  | inactive | inactive | > 25 | > 25 |
| CC[C@H](NC)C(=O)N[C@@H]1C(=O)N2[C@@H](CC[C@@H]1CNC(=O)c1ccccc1)CC[C@H]2C(=O)NC(c1ccccc1)c1ccccc1 | Active |  | Active | inactive | inactive |  |  | 4.1 | > 25 |
| CC[C@H](NC)C(=O)N[C@@H]1C(=O)N2[C@@H](CC[C@@H]1CNC(=O)COCCOCCNC(=O)CN(Cc1ccccn1)Cc1ccccn1)CC[C@H]2C(=O)NC(c1ccccc1)c1ccccc1 | inactive | Active | inactive | inactive | Active | inactive | inactive | > 25 | > 25 |
| CC[C@H](NC)C(=O)N[C@@H]1C(=O)N2[C@@H](CC[C@@H]1CNC(=O)CN(Cc1ccccn1)Cc1ccccn1)CC[C@H]2C(=O)NC(c1ccccc1)c1ccccc1 | Active | Active | Active | inactive |  | inactive | inactive | 6.5 | > 25 |
